Laboratory results taken from ChEMBL document CHEMBL1909581, “Growth inhibition of human lung cancer cells via down-regulation of epidermal growth factor receptor signaling by yuanhuadine, a daphnane diterpene from Daphne genkwa” (J Nat Prod, 2011).
The source made the active and inactive calls. The calls are words filed in the database; no cut-off is given here.

Legend:
A549 [1] = experiment: Cell cycle arrest in human A549 cells assessed as accumulation at S phase at 100 nM after 48 hrs by propidium iodide staining-based flow cytometric analysis (reference value: 31.6 %); assay type: functional
[2] = biological target: Epidermal growth factor receptor (Homo sapiens) (UniProt P00533); experiment: Inhibition of EGFR phosphorylation in […]-stimulated human A549 cells pretreated at 20 nM by Western blot analysis; assay type: cell-based
Sequence of Epidermal growth factor receptor (Homo sapiens) (P00533 whole entry): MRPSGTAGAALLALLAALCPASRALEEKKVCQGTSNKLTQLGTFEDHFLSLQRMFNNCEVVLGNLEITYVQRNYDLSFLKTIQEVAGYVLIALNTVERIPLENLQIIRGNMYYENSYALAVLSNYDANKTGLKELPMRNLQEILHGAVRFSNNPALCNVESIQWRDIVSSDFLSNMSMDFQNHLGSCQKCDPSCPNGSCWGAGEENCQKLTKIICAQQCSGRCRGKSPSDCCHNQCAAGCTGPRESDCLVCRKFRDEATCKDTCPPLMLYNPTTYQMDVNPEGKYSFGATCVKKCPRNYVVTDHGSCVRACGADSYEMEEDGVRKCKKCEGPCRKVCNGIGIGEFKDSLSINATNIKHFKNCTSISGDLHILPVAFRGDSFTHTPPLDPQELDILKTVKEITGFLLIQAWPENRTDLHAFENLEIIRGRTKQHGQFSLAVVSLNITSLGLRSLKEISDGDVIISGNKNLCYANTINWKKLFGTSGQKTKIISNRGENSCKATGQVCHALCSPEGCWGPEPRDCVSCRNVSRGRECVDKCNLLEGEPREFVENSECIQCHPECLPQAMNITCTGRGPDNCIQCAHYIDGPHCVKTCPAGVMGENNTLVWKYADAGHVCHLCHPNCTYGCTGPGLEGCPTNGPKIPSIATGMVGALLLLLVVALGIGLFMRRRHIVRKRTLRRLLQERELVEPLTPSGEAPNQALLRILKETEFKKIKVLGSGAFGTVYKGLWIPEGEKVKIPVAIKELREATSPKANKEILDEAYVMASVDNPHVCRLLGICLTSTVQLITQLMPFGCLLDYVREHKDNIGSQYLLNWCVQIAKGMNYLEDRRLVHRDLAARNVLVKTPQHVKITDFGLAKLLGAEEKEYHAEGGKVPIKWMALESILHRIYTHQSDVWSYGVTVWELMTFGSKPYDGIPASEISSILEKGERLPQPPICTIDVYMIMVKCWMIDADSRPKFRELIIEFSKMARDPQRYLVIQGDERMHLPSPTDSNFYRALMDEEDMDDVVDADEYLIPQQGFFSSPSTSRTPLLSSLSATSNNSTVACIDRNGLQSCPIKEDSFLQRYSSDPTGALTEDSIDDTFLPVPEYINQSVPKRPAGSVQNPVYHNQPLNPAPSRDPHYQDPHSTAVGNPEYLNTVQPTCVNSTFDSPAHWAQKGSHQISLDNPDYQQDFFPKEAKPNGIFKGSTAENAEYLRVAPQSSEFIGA
Summary of the method: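 A549 cells serum-starved 24 h, pretreated with 20 nM for 2 h, then stimulated with EGF (10 ng/mL) for 10 min. EGFR, Akt and ERK phosphorylation and levels assessed by Western blot.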

A549 [3] = experiment: Antitumor activity against human A549 cells xenografted in BALB/c mouse assessed as inhibition of tumor growth at 0.2 mg/kg, po once daily for 14 days measured for 27 days relative to control; assay type: functional, organism-based; design: dose 0.2 mg/kg
Summary of the method: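 Female nu/nu nude mice given 3 × 10^6 A549 cells sc into the right flank, in 200 μL medium. At ~100 mm3, randomized into groups of five. Dosed orally once daily for 14 days in 100 μL ethanol–Tween 80–water (1:1:98), vehicle as control. Tumor volume measured by caliper every 2–3 days; body weight monitored.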

[4] = biological target: Hepatocyte growth factor receptor (Homo sapiens) (UniProt P08581); experiment: Inhibition of c-Met-mediated FKHRL1 phosphorylation in HGF-stimulated human A549 cells pretreated at 5 to 100 nM by Western blot analysis; assay type: cell-based
Sequence of Hepatocyte growth factor receptor (Homo sapiens) (P08581 whole entry): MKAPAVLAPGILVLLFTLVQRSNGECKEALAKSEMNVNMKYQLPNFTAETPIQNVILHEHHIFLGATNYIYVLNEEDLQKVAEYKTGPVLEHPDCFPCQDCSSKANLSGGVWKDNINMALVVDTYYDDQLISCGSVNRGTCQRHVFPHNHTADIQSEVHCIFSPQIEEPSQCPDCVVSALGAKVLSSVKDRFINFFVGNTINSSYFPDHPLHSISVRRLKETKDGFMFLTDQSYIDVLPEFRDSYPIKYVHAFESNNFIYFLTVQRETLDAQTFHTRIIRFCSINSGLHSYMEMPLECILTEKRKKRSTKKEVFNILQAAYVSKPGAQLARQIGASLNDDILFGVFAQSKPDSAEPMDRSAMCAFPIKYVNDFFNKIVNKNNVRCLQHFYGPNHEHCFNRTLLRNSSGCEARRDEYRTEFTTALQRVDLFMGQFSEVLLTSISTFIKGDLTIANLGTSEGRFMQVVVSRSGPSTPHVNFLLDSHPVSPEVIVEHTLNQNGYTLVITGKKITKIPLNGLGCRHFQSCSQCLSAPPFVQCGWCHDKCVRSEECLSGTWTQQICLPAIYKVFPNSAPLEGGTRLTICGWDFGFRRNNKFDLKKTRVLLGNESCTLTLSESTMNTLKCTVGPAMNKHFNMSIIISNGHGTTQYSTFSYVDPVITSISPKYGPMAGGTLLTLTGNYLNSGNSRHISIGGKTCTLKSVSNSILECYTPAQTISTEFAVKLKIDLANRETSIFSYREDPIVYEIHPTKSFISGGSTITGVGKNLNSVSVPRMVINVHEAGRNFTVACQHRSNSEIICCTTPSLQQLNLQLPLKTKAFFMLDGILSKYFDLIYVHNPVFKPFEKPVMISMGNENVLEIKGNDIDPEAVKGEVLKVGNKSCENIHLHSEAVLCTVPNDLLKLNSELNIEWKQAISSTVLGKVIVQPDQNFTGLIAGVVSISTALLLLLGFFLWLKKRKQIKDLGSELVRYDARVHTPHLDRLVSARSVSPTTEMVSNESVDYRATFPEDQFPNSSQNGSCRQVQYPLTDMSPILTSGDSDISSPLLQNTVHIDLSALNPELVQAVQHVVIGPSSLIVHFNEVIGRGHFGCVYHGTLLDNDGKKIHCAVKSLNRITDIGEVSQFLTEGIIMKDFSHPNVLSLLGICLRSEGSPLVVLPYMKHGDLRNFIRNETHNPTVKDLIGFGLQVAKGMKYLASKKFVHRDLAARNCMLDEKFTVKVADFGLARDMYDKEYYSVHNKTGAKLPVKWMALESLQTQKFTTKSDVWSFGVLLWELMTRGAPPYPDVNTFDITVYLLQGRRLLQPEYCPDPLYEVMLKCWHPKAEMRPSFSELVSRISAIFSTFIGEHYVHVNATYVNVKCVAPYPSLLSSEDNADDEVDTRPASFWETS
Summary of the method: (§1)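 A549 cells pretreated for 2 h with the compound at 5, 20 or 100 nM, then stimulated with HGF (50 ng/mL) for 10 min. c-Met and its downstream signalling proteins read by Western blot (SDS-PAGE, PVDF transfer, ECL detection).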

[5] = biological target: Hepatocyte growth factor receptor (Homo sapiens) (UniProt P08581); experiment: Inhibition of c-Met-mediated MTOR phosphorylation in HGF-stimulated human A549 cells pretreated at 5 to 100 nM by Western blot analysis; assay type: cell-based; summary of the method: as §1
A549 [6] = experiment: Downregulation of cyclin B1 expression in human A549 cells at G2/M phase at 5 to 100 nM after 24 to 48 hrs by Western blot analysis; assay type: functional, cell-based
Summary of the method: (§2)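 A549 cells treated with a range of concentrations for 24 or 48 h. Lysates run on 6–15% SDS-PAGE and blotted to PVDF, blocked in 5% milk/PBST. Primary antibodies overnight at 4 °C, secondary 2 h at room temperature, ECL detection. Representative of three independent experiments.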

A549 [7] = experiment: Downregulation of cyclin A expression in human A549 cells at G1 phase at 5 to 100 nM after 24 to 48 hrs by Western blot analysis; assay type: functional, cell-based; summary of the method: as §2
A549 [8] = experiment: Cell cycle arrest in human A549 cells assessed as accumulation at G2/M phase at 20 nM after 48 hrs by propidium iodide staining-based flow cytometric analysis (reference value: 18.9 %); assay type: functional
A549 [9] = experiment: Downregulation of phosphorylated Rb expression in human A549 cells at G1 phase at 5 to 100 nM after 24 to 48 hrs by Western blot analysis; assay type: functional, cell-based; summary of the method: as §2
A549 [10] = experiment: Downregulation of CDK4 expression in human A549 cells at G1 phase at 5 to 100 nM after 24 to 48 hrs by Western blot analysis; assay type: functional, cell-based; summary of the method: as §2
[11] = biological target: 3-phosphoinositide-dependent protein kinase 1 (Homo sapiens) (UniProt O15530); experiment: Inhibition of PDK1 phosphorylation in human A549 cells after 24 hrs by Western blot analysis; assay type: cell-based
Sequence of 3-phosphoinositide-dependent protein kinase 1 (Homo sapiens) (O15530 whole entry): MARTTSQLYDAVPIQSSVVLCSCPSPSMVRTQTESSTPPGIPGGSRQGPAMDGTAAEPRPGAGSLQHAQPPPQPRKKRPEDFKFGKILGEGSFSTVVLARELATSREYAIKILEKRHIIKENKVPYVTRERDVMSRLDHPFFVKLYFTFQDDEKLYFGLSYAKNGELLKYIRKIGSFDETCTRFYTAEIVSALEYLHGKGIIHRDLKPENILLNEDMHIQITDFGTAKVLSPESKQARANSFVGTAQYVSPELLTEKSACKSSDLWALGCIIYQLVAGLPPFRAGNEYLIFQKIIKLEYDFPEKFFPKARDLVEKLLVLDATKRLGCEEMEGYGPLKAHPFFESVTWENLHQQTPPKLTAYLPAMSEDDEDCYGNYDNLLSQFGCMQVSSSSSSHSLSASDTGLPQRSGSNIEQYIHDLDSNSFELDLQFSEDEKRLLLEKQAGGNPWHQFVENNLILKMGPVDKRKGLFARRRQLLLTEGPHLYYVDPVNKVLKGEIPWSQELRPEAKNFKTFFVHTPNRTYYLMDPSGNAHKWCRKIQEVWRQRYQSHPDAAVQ
Summary of the method: (§3)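 A549 cells (RPMI 1640, 10% FBS, 37 °C, 5% CO2) exposed to the compound at various concentrations for 24 or 48 h. Lysates run on 6–15% SDS-PAGE, transferred to PVDF, probed with primary antibodies overnight at 4 °C, and detected by ECL. Blots shown are representative of three independent experiments.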

[12] = biological target: Serine/threonine-protein kinase mTOR (Homo sapiens) (UniProt P42345); experiment: Inhibition of MTOR-mediated 4EBP1 phosphorylation in human A549 cells at 20 nM after 24 to 48 hrs by Western blot analysis; assay type: cell-based; summary of the method: as §3
[13] = biological target: Hepatocyte growth factor receptor (Homo sapiens) (UniProt P08581); experiment: Inhibition of c-Met-mediated p70S6K phosphorylation in HGF-stimulated human A549 cells pretreated at 5 to 100 nM by Western blot analysis; assay type: cell-based; summary of the method: as §1
[14] = biological target: Serine/threonine-protein kinase mTOR (Homo sapiens) (UniProt P42345); experiment: Inhibition of MTOR-mediated p70S6K activation in human A549 cells at 20 nM after 24 to 48 hrs by Western blot analysis; assay type: cell-based; summary of the method: as §3
[15] = biological target: Hepatocyte growth factor receptor (Homo sapiens) (UniProt P08581); experiment: Inhibition of c-Met-mediated 4EBP1 phosphorylation in HGF-stimulated human A549 cells pretreated at 5 to 100 nM by Western blot analysis; assay type: cell-based; summary of the method: as §1
A549 [16] = experiment: Cell cycle arrest in human A549 cells assessed as accumulation at G0/G1 phase at 5 nM after 48 hrs by propidium iodide staining-based flow cytometric analysis (reference value: 49.6 %); assay type: functional
A549 [17] = experiment: Cell cycle arrest in human A549 cells assessed as accumulation at G2/M phase at 100 nM after 24 hrs by propidium iodide staining-based flow cytometric analysis (reference value: 18.9 %); assay type: functional
A549 [18] = experiment: Cell cycle arrest in human A549 cells assessed as accumulation at Sub-G1 phase at 100 nM after 48 hrs by propidium iodide staining-based flow cytometric analysis (reference value: 0.2 %); assay type: functional
Mus musculus = experiment: Toxicity in BALB/c mouse xenografted with human A549 cells in assessed as body weight at 0.5 mg/kg, po once daily for 14 days measured for 27 days relative to control; assay type: organism-based; design: dose 0.5 mg/kg, route oral; settings: in vivo, 648 h
Summary of the method: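 Female nu/nu mice were injected sc in the right flank with 3 × 10^6 A549 cells. At about 100 mm3 tumour volume, mice were randomised into groups of five. Compound was given orally at 0.2 or 0.5 mg/kg once daily for 14 days in ethanol/Tween 80/H2O (1:1:98). Body weight and overt toxicity were monitored against vehicle controls.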

A549 [19] = experiment: Cell cycle arrest in human A549 cells assessed as accumulation at S phase at 5 nM after 48 hrs by propidium iodide staining-based flow cytometric analysis (reference value: 31.6 %); assay type: functional
A549 [20] = experiment: Cell cycle arrest in human A549 cells assessed as accumulation at S phase at 5 nM after 24 hrs by propidium iodide staining-based flow cytometric analysis (reference value: 31.6 %); assay type: functional
[21] = biological target: Mitogen-activated protein kinase; ERK1/ERK2 (Homo sapiens) (UniProt P27361+P28482); experiment: Inhibition of ERK1/2 in human A549 cells at 5 to 40 nM after 24 hrs by Western blot analysis; assay type: cell-based; summary of the method: as §3
Sequence of Mitogen-activated protein kinase; ERK1/ERK2 (Homo sapiens) (P27361 whole entry, looked up): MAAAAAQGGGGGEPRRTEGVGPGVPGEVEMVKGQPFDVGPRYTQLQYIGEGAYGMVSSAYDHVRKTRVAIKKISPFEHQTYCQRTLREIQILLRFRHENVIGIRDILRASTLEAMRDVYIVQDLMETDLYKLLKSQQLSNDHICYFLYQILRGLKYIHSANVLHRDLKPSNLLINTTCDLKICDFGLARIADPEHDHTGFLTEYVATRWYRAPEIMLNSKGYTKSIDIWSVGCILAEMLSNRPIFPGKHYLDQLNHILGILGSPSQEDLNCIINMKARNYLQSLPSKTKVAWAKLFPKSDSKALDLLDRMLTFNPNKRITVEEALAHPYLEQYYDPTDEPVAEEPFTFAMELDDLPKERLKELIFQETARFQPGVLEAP
Sequence of Mitogen-activated protein kinase; ERK1/ERK2 (Homo sapiens) (P28482 whole entry, looked up): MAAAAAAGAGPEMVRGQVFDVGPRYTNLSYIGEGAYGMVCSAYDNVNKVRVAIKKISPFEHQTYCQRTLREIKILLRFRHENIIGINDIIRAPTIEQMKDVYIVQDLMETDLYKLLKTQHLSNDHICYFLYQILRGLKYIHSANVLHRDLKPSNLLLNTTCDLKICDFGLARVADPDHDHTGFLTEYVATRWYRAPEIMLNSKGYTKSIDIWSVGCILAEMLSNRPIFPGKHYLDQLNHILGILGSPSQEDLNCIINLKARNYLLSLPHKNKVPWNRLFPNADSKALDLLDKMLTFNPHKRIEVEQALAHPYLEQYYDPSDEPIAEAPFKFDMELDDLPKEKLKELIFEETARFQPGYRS

A549 [22] = experiment: Cell cycle arrest in human A549 cells assessed as accumulation at Sub-G1 phase at 100 nM after 24 hrs by propidium iodide staining-based flow cytometric analysis (reference value: 0.2 %); assay type: functional
A549 [23] = experiment: Cell cycle arrest in human A549 cells assessed as accumulation at G2/M phase at 20 nM after 24 hrs by propidium iodide staining-based flow cytometric analysis (reference value: 18.9 %); assay type: functional
[24] = biological target: Hepatocyte growth factor receptor (Homo sapiens) (UniProt P08581); experiment: Inhibition of c-Met-mediated STAT3 phosphorylation in HGF-stimulated human A549 cells pretreated at 5 to 100 nM by Western blot analysis; assay type: cell-based; summary of the method: as §1
A549 [25] = experiment: Cell cycle arrest in human A549 cells assessed as accumulation at G0/G1 phase at 100 nM after 48 hrs by propidium iodide staining-based flow cytometric analysis (reference value: 49.6 %); assay type: functional
A549 [26] = experiment: Upregulation of p21 expression in human A549 cells at G1 phase at 5 to 100 nM after 24 to 48 hrs by Western blot analysis; assay type: functional, cell-based; summary of the method: as §3

Q: C=C(C)[C@@]12O[C@@]3(/C=C/C=C/CCCCC)O[C@@H]1[C@@H]1[C@@H]4O[C@]4(CO)[C@@H](O)[C@]4(O)C(=O)C(C)=C[C@H]4[C@@]1(O3)[C@H](C)[C@H]2OC(C)=O [YUANHUADINE] was tested. Which Activity (A549 [1]) did it give?
A: 12.6%

Q: And the inhibition [2]?
A: Active

Q: And the “growth inhibition (GI)” value (A549 [3])?
A: Active

Q: And the inhibition [4]?
A: Active

Q: And the inhibition [5]?
A: Active

Q: What about the Activity (A549 [6]) of the same molecule?
A: Active

Q: What about the Activity (A549 [7]) of the same molecule?
A: Active

Q: What about the Activity (A549 [8]) of the same molecule?
A: 22.2%

Q: What about the Activity (A549 [9]) of the same molecule?
A: Active

Q: What about the Activity (A549 [10]) of the same molecule?
A: Active

Q: What about the inhibition [11] of the same molecule?
A: Dose-dependent effect

Q: What about the inhibition [12] of the same molecule?
A: Active

Q: What about the inhibition [13] of the same molecule?
A: Active

Q: And the inhibition [14]?
A: Active

Q: And the inhibition [15]?
A: Active

Q: What about the Activity (A549 [16]) of the same molecule?
A: 62.2%

Q: What about the Activity (A549 [17]) of the same molecule?
A: 28%

Q: What about the Activity (A549 [18]) of the same molecule?
A: 0.3%

Q: And the Activity (Mus musculus)?
A: Non-toxic

Q: What about the Activity (A549 [19]) of the same molecule?
A: 12%

Q: And the Activity (A549 [20])?
A: 5.5%

Q: And the inhibition [21]?
A: Active

Q: And the Activity (A549 [22])?
A: 0.3%

Q: What about the Activity (A549 [23]) of the same molecule?
A: 24.5%

Q: What about the inhibition [24] of the same molecule?
A: Active

Q: What about the Activity (A549 [25]) of the same molecule?
A: 61.1%

Q: And the Activity (A549 [26])?
A: Active
